What was measured:
Prothrombin = Prothrombin (Homo sapiens, UniProt P00734); experiment: Inhibitory activity against human thrombin
[1] = (§1) Number of occlusions was reported; assay type: ADME
In short: (§2)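 Rat carotid artery FeCl3-induced thrombosis: inhibitor infused iv at 6 µg/kg/min for 120 min before FeCl3 insult (vehicle saline or 30% propylene glycol/saline); occlusions counted; plasma drug level at end of experiment. 2X APTT = plasma concentration (µM) doubling activated partial thromboplastin time, determined in rat plasma.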

Rattus norvegicus [2] = species on record: Rattus norvegicus; experiment: as §1; assay type: functional; in short: as §2
[3] = target: Tissue-type plasminogen activator (Homo sapiens, UniProt P00750); experiment: Inhibitory activity against human serine protease (TPA) (2.5*10e6*)
[4] = The fraction of free compound available in plasma of human; assay type: ADME, cell-free; conditions: read-out: Funbound_plasma
[5] = The half life period in rat.; assay type: ADME, organism-based; conditions: in vivo
In short: (§3)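 Cannulated rats (carotid artery; jugular vein for iv group) dosed 2 mg/kg iv (saline or 30% propylene glycol/saline) or 10 mg/kg po (0.1% methocel suspension). Blood sampled 1-360 min (iv) or 15-360 min (po), centrifuged, plasma extracted with acetonitrile and quantified by thrombin enzyme activity assay.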

Rattus norvegicus [6] = experiment: AUC (Area under curve) was determined after peroral administration at a dose 10 mg/kg in rat.; assay type: ADME, organism-based, Plasma; set-up: dose 10 mg/kg, route oral; conditions: in vivo, po
Plasma kallikrein = Plasma kallikrein (Homo sapiens, UniProt P03952); experiment: Inhibitory activity against human serine protease (plasma Kallikrein) (89000*)
[7] = Bioavailability in rat; assay type: ADME, organism-based; conditions: in vivo; in short: as §3
Coagulation factor X = Coagulation factor X (Homo sapiens, UniProt P00742); experiment: Inhibitory activity against human serine protease Coagulation factor X (1.7*10e6*)
[8] = (§4) log P values were determined by the standard partition method using octanol/pH 7.4 phosphate buffer; assay type: physicochemical
In short: (§5)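 Octanol/pH 7.4 phosphate buffer standard partition method.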

Plasminogen = Plasminogen (Homo sapiens, UniProt P00747); experiment: Inhibitory activity against human serine protease (plasmin) (3.0*10e6)
[9] = The plasma clearance in rat.; assay type: ADME, organism-based; conditions: read-out: CI; in short: as §3
Rattus norvegicus [10] = experiment: AUC (Area under curve) was determined after intravenous administration at a dose 2 mg/kg in rat.; assay type: ADME, organism-based, Plasma; set-up: dose 2 mg/kg, route intravenous; conditions: in vivo
Serine protease 1 [11] = target: T1, Serine protease 1 (Homo sapiens, UniProt P07477); experiment: Inhibitory activity against human serine protease (Trypsin)(2143*)
[12] = The fraction of free compound available in plasma of rat; assay type: ADME, cell-free; conditions: read-out: Funbound_plasma
Canis familiaris [13] = experiment: AUC (Area under curve) was determined after intravenous administration at a dose 1 mg/kg in dog; assay type: ADME, organism-based, Canis lupus familiaris, Plasma; set-up: dose 1 mg/kg, route intravenous; conditions: in vivo
In short: (§6)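 Two fasted male beagle dogs (10-12 kg), crossover design. Oral 5 mg/kg as 1% methocel suspension, blood from jugular vein at 0-480 min; iv 1 mg/kg bolus in 20% PEG/saline, blood at 0-480 min. Plasma frozen at -20 °C and assayed by HPLC.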

[14] = The plasma clearance in dog.; assay type: ADME, organism-based, Canis lupus familiaris; conditions: read-out: CI; in short: as §6
[15] = The half life period by intravenous administration in dog; assay type: ADME, organism-based, Canis lupus familiaris; conditions: in vivo; in short: as §6
Canis familiaris [16] = experiment: AUC (Area under curve) was determined after peroral administration at a dose 5 mg/kg in dog; assay type: ADME, organism-based, Canis lupus familiaris, Plasma; set-up: dose 5 mg/kg, route oral; conditions: in vivo, po; in short: as §6
[17] = The half life period by peroral administration in dog; assay type: ADME, organism-based, Canis lupus familiaris; conditions: in vivo, po; in short: as §6
Rattus norvegicus [18] = experiment: Concentration required to double the activated partial thromboplastin time (2X APTT) in FeCl3 induced thrombosis in rat carotid artery at 6 micro g/kg/min dose by intravenous administration.; assay type: functional; in short: as §2
[19] = Bioavailability in dog; assay type: ADME, organism-based, Canis lupus familiaris; conditions: in vivo; in short: as §6
[20] = as §4; assay type: physicochemical; in short: as §5; remark: listed apart in the source
Serine protease 1 [21] = target: T1, Serine protease 1; experiment: Inhibitory activity against human trypsin
[22] = Partition coefficient (logP); assay type: physicochemical; conditions: octanol/water; in short: as §5

T1 sequence (P07477 whole entry): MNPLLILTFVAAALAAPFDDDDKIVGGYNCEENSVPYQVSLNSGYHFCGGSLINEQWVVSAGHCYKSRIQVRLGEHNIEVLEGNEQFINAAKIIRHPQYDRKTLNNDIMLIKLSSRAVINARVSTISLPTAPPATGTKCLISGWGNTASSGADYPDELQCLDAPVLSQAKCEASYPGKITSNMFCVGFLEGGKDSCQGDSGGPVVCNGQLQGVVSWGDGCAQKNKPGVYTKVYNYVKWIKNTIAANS
Chain of Plasma kallikrein (P03952 20-390 limits assumed): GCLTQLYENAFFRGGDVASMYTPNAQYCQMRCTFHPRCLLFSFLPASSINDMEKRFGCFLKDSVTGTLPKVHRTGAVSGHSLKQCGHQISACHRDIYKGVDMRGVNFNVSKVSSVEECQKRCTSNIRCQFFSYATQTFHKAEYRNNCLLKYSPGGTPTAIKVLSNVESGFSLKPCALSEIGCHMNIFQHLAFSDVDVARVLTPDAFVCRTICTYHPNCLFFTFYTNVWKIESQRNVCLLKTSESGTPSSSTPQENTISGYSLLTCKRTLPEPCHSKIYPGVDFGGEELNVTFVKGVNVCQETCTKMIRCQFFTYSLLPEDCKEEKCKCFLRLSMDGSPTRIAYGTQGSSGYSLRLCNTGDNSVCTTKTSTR
Chain of Plasma kallikrein (P03952 391-638 limits assumed): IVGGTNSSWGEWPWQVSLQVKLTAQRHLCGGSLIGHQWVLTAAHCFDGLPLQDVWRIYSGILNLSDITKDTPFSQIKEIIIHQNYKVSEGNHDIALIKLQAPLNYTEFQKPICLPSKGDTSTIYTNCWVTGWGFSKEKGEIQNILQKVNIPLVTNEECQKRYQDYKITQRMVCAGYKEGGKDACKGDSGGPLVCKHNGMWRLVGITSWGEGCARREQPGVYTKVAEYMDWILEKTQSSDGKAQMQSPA
Chain of Tissue-type plasminogen activator (P00750 whole entry): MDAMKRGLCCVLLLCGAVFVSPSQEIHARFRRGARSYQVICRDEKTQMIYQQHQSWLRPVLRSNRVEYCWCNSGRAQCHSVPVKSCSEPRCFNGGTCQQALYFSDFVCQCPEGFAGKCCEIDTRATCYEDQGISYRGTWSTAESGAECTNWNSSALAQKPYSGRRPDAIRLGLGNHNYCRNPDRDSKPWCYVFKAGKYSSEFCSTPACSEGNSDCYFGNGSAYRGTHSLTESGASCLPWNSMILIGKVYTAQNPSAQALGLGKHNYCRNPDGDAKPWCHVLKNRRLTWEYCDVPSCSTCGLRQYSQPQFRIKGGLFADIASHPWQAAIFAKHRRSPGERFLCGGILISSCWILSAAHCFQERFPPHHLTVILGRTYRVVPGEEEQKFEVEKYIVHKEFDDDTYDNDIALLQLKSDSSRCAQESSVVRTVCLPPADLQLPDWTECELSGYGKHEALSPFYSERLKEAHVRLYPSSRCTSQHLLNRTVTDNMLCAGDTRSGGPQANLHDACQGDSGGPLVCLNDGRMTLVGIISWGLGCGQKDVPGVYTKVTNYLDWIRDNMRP
Chain of Plasminogen (P00747 97-580 limits assumed): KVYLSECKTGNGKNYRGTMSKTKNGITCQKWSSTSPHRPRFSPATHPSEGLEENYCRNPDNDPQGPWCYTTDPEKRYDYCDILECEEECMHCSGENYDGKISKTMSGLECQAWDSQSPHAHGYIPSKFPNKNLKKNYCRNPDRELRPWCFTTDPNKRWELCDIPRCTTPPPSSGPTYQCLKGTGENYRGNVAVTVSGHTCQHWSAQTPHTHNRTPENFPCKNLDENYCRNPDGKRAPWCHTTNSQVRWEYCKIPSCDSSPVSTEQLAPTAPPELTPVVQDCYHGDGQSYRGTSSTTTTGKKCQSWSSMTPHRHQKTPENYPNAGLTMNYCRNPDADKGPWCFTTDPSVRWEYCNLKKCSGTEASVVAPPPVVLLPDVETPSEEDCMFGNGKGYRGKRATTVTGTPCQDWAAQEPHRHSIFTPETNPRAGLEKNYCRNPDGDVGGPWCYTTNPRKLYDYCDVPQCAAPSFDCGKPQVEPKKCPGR
Chain of Plasminogen (P00747 581-810 limits assumed): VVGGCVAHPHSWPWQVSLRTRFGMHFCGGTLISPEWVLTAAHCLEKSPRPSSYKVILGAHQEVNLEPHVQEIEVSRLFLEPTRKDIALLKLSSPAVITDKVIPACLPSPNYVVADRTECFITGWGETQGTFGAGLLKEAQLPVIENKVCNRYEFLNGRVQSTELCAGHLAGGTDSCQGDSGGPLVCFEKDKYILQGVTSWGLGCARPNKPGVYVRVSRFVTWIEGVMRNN
Chain of Coagulation factor X (P00742 41-179 limits assumed): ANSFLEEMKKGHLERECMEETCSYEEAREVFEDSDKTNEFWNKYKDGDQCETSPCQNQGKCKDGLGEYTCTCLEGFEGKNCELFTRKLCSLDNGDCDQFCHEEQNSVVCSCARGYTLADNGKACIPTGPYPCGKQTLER
Chain of Coagulation factor X (P00742 235-488 limits assumed): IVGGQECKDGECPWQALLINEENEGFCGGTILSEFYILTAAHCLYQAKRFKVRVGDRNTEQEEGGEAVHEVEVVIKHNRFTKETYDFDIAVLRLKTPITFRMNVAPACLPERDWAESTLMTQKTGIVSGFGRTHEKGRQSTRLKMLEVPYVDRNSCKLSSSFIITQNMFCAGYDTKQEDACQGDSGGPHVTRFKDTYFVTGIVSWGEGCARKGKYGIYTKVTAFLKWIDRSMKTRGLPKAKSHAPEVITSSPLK

SMILES	Ki (Prothrombin)	No. of occlusions (Rattus norvegicus [2])	half-life [5]	AUC (Rattus norvegicus [6])	bioavailability [7]	logD [8]	clearance [9]	AUC (Rattus norvegicus [10])	fraction unbound [12]	also measured
NC1CCC(CNC(=O)[C@@H]2CCCN2C(=O)[C@@H](N)C(C2CCCCC2)C2CCCCC2)CC1 (some centres not stated)	440 nM	–	–	–	–	–	–	–	–	–
CC1CNc2c(cccc2S(=O)(=O)N[C@@H](CCCNC(=N)N)C(=O)N2CCC(C)C[C@@H]2C(=O)O)C1 (single isomer, unassigned) [ARGATROBAN]	–	–	–	–	–	–	–	–	–	No. of occlusions [1]: 0
NC1CCC(CNC(=O)[C@@H]2CCCN2C(=O)[C@H](N)C(C2CCCCC2)C2CCCCC2)CC1 (some centres not stated)	0.056 nM	1	0.2 h	0.36 µM·h	2%	0.794	6 mL/min/kg	3.3 µM·h	0.06	Ki [3]: 137000 nM; fraction unbound [4]: 0.02; Ki (Plasma kallikrein): 5000 nM; Ki (Coagulation factor X): 95000 nM; Ki (Plasminogen): 165000 nM; Ki (Serine protease 1 [11]): 120 nM
CC(C)(C)OC(=O)N[C@@H](C(=O)N1CCC[C@H]1C(=O)NCC1CCC(N)CC1)C(C1CCCCC1)C1CCCCC1 (some centres not stated)	0.1 nM	4	4.15 h	6.86 µM·h	41%	> 3.09	17.9 mL/min/kg	3.34 µM·h	< 0.01	AUC (Canis familiaris [13]): 90 µM·h; clearance [14]: 6.06 mL/min/kg; half-life [15]: 3.27 h; AUC (Canis familiaris [16]): 45.3 µM·h; half-life [17]: 7.13 h; Concentration (Rattus norvegicus [18]): 2.7 µM; bioavailability [19]: 90%; logD [20]: > 3.09
CC(C)(C)OC(=O)N[C@H](C(=O)N1CCC[C@H]1C(=O)NCC1CCC(N)CC1)C(C1CCCCC1)C1CCCCC1 (some centres not stated)	3000 nM	–	–	–	–	–	–	–	–	–
NC1CCC(CNC(=O)[C@@H]2CCCN2C(=O)[C@H](N)C(c2ccccc2)c2ccccc2)CC1 (some centres not stated)	–	–	–	–	–	–	–	–	–	Ki (Serine protease 1 [21]): 94 nM; logP [22]: -0.539

Reference: ChEMBL document CHEMBL1130205, “Potent noncovalent thrombin inhibitors that utilize the unique amino acid D-dicyclohexylalanine in the P3 position. Implications on oral bioavailability and antithrombotic efficacy” (J Med Chem, 1997)
